Test results reported in ChEMBL document CHEMBL1938262, “A specific protein disorder catalyzer of HIV-1 Nef” (Bioorg Med Chem, 2011).
pEC50, pIC50: −log10 of the molar value. Calls of active or inactive are those of the source. The calls are words filed in the database; no cut-off is given here.

Columns and labels:
[1] = Solubility of the compound; assay type: physicochemical
[2] = Inhibition of HIV1 Nef (56-206)/SH3 domain of GST-Hck expressed in Escherichia coli BL21 DE3 complex formation at […] after 1 hr by high-mass MALDI TOF analysis
How it was run: (§1)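 Nef core (56–206) and Hck SH3 were expressed in E. coli BL21 DE3 as GST fusions, thrombin-cleaved and gel-filtered. Nef was preincubated 1 h at rt with compound from DMSO stocks (up to 5 mM stock), then SH3-Hck was added for 1 h at rt. Samples were cross-linked 1 h, mixed with sinapinic acid matrix and analysed by high-mass MALDI-TOF in triplicate. IC50 comes from % complex versus log concentration.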

[3] = Inhibition of HIV1 Nef (56-206)/SH3 domain of GST-Hck expressed in Escherichia coli BL21 DE3 complex formation after 1 hr by high-mass MALDI TOF analysis; how it was run: as §1
[4] = Induction of HIV1 GST-Nef-mVenus proteolysis after 30 mins preincubation measured after 60 mins by cleavage enzyme-cytometric bead array method in presence of HIV1 protease; set-up: species or system Human immunodeficiency virus 1
How it was run: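 CE-CBA: a GST-Nef-mVenus reporter is immobilized on anti-GST antibody beads and cleaved by HIV protease. Cleavage is followed as loss of bead fluorescence by flow cytometry. Values are normalized to the DMSO control (0% cleavage) and intrinsic bead fluorescence (100%). Relative EC50 is reported as mean ± SEM of three independent experiments.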

[5] = Cytotoxicity against african green monkey COS7 cells assessed as cell viability up to 40 uM after 70 hrs; assay type: cell-based, COS-7; conditions: chlorocebus aethiops, read-out: Activity
[6] = system: Protein Nef (Human immunodeficiency virus type 1); assay: Decrease in aggregation temperature of HIV1 His-tagged Nef at 10 to 200 uM by thermal protein denaturation assay (reference value: 58.83 +/- 0.25 degC)

| Compound | solubility [1] | inhibition [2] | pIC50 [3] | pEC50 [4] | viability at 70 h [5] | T [6] |
| --- | --- | --- | --- | --- | --- | --- |
| CC(C)(C)c1ccc(-c2ccc(OCC(=O)Nc3cccc(C(=O)O)c3)cc2)cc1 | Insoluble | Active | 4.80 | 4.46 | 73% |  |
| CC(C)(C)c1ccc(OCC(=O)Nc2cccc(C(=O)O)c2)cc1 |  | Active | < 4.30 | 3.96 | 86.6% | 50.3 °C |
| COC(=O)c1cccc(NC(=O)COc2ccc(-c3ccc(C(C)(C)C)cc3)cc2)c1 | Insoluble |  |  |  |  |  |
